Assay results as given in ChEMBL document CHEMBL4828755, “A sulfonyl fluoride derivative inhibits EGFRL858R/T790M/C797S by covalent modification of the catalytic lysine” (Eur J Med Chem, 2021).
The source made the active and inactive calls. The rule behind the calls is not given here.

How the values were obtained:
[1] = biological target: Epidermal growth factor receptor (Homo sapiens, UniProt P00533, C797S/L858R/T790M); assay: Inhibition of EGFR L858R/T790M/C797S triple mutant (unknown origin) using […] preincubated with enzyme and ATP at 10XKm for 3 hrs followed by substrate addition and measured after 1 hr by TR-FRET assay
[2] = biological target: T1, Epidermal growth factor receptor (Homo sapiens, UniProt P00533); format: ADME
[3] = biological target: T1, Epidermal growth factor receptor; format: ADME; remark: listed apart in the source
[4] = biological target: RAC-beta serine/threonine-protein kinase (Homo sapiens) (UniProt P31751); assay: Inhibition of His-tagged full length human recombinant AKT2 expressed in baculovirus expression system at 1 uM by Z'-LYTE assay
Procedure, shortened: (§1)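 Z'-LYTE FRET kinase panel; phosphorylation of a reference peptide measured with ATP at each enzyme's Km. Compounds tested in 1% DMSO at 0.1 and/or 1 μM. Values are means of two independent experiments with standard deviations.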

[5] = biological target: Tyrosine-protein kinase Lck (Homo sapiens) (UniProt P06239); assay: Inhibition of human recombinant LCK at 1 uM by Z'-LYTE assay; procedure, shortened: as §1
[6] = biological target: Mitogen-activated protein kinase 3 (Homo sapiens) (UniProt P27361); assay: Inhibition of GST-tagged human full length recombinant ERK1 expressed in Escherichia coli at 1 uM by Z'-LYTE assay; procedure, shortened: as §1
[7] = biological target: Fibroblast growth factor receptor 4 (Homo sapiens) (UniProt P22455); assay: Inhibition of His-tagged human recombinant FGFR4 ([…] residues) expressed in baculovirus expression system at 1 uM by Z'-LYTE assay; procedure, shortened: as §1
[8] = biological target: T2, Inhibitor of nuclear factor kappa-B kinase subunit beta (Homo sapiens) (UniProt O14920); assay: Inhibition of GST-tagged human full length recombinant IKKbeta expressed in baculovirus expression system at 1 uM by Z'-LYTE assay; procedure, shortened: as §1
T2 sequence (whole entry): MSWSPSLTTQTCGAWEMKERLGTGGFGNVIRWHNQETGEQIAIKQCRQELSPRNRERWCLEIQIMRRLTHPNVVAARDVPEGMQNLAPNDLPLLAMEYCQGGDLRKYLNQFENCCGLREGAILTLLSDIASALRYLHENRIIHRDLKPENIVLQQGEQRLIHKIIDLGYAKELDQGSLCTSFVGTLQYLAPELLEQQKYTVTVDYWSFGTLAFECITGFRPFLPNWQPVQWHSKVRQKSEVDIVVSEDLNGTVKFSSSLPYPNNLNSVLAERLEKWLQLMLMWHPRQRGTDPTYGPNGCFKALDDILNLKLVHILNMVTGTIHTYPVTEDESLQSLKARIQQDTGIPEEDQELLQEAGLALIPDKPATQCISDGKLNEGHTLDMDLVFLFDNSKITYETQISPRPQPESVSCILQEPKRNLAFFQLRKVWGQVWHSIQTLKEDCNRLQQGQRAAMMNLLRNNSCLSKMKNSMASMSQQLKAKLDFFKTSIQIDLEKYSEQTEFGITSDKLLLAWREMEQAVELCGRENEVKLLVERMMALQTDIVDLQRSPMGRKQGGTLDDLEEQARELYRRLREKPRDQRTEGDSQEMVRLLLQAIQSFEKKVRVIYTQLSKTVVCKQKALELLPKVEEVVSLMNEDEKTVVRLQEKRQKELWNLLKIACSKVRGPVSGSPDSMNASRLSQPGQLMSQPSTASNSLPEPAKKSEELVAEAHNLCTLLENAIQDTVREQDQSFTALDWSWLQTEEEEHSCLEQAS

[9] = biological target: Tyrosine-protein kinase JAK1 (Homo sapiens) (UniProt P23458); assay: Inhibition of GST-tagged human recombinant JAK1 (866 to 1154 residues) expressed in baculovirus expression system at 1 uM by Z'-LYTE assay; procedure, shortened: as §1
[10] = biological target: Mitogen-activated protein kinase 14 (Homo sapiens) (UniProt Q16539); assay: Inhibition of GST-tagged human full length recombinant p38 alpha expressed in Escherichia coli at 1 uM by Z'-LYTE assay; procedure, shortened: as §1
[11] = biological target: Platelet-derived growth factor receptor alpha (Homo sapiens) (UniProt P16234); assay: Inhibition of GST-tagged human recombinant PDGFR alpha (550 to 1089 residues) expressed in baculovirus expression system at 1 uM by Z'-LYTE assay; procedure, shortened: as §1
[12] = system: Epidermal growth factor receptor (Homo sapiens), P00533 [L858R,T790M,C797S]; assay: (§2) Covalent binding affinity to recombinant EGFR L858R/T790M/C797S triple mutant (unknown origin) assessed as Lys745 sulfonylation in tryptic digested peptide IPVAIK745ELR at enzyme:compound molar concentration ratio of 1:5 incubated for 1 hr and measured following tryptic digestion by LC-HRMS analysis
Procedure, shortened: (§3)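 Recombinant triple-mutant EGFR co-incubated with inhibitor at 1:5 molar ratio for 1 h in Kinase Buffer A (50 mM HEPES pH 7.5, 10 mM MgCl2, 1 mM EGTA, 0.01% Brij-35); DMSO vehicle control. Reduced with DTT (15 min, 60°C), alkylated with iodoacetamide, trypsin-digested overnight at 37°C (1:10 trypsin:protein), C18 cleanup, analysed by LC-HRMS in ESI positive mode.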

[13] = system: Epidermal growth factor receptor (Homo sapiens), P00533 [L858R,T790M,C797S]; assay: as §2, with “isotopic profiling” for “LC-HRMS”; procedure, shortened: as §3
[14] = system: Epidermal growth factor receptor (Homo sapiens), P00533 [L858R,T790M,C797S]; assay: Inhibition of EGFR L858R/T790M/C797S triple mutant (unknown origin) expressed in mouse Ba/F3 cells assessed as inhibition of EGF-stimulated receptor phosphorylation incubated for 4 hrs followed by EGF stimulation for 10 mins by western blot analysis; format: cell-based; settings: BaF3, dose 10-1000 nM, time 250.0 min
Procedure, shortened: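 Ba/F3 cells expressing EGFR L858R/T790M/C797S were treated for 4 h across increasing concentrations (DMSO ≤0.1%), then stimulated with 100 ng/ml EGF for 10 min. Lysates were immunoblotted for pEGFR (Tyr1068), EGFR and actin.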

[15] = biological target: T2, Inhibitor of nuclear factor kappa-B kinase subunit beta (Homo sapiens); assay: Inhibition of GST-tagged human full length recombinant IKKbeta expressed in baculovirus expression system at 100 to 1000 nM by Z'-LYTE assay; settings: dose 100-1000 nM
[16] = biological target: Tyrosine-protein kinase JAK1 (Homo sapiens) (UniProt P23458); assay: Inhibition of GST-tagged human recombinant JAK1 (866 to 1154 residues) expressed in baculovirus expression system at 100 to 1000 nM by Z'-LYTE assay; settings: dose 100-1000 nM
[17] = biological target: Mitogen-activated protein kinase 14 (Homo sapiens) (UniProt Q16539); assay: Inhibition of GST-tagged human full length recombinant p38 alpha expressed in Escherichia coli at 100 to 1000 nM by Z'-LYTE assay; settings: dose 100-1000 nM
[18] = biological target: Platelet-derived growth factor receptor alpha (Homo sapiens) (UniProt P16234); assay: Inhibition of GST-tagged human recombinant PDGFR alpha (550 to 1089 residues) expressed in baculovirus expression system at 100 to 1000 nM by Z'-LYTE assay; settings: dose 100-1000 nM
[19] = biological target: Rho-associated protein kinase 1 (Homo sapiens) (UniProt Q13464); assay: Inhibition of GST-tagged human recombinant ROCK1 (1 to 535 residues) expressed in baculovirus expression system at 100 to 1000 nM by Z'-LYTE assay; settings: dose 100-1000 nM
Sequence of Rho-associated protein kinase 1 (Homo sapiens) (Q13464 2-1354 limits assumed): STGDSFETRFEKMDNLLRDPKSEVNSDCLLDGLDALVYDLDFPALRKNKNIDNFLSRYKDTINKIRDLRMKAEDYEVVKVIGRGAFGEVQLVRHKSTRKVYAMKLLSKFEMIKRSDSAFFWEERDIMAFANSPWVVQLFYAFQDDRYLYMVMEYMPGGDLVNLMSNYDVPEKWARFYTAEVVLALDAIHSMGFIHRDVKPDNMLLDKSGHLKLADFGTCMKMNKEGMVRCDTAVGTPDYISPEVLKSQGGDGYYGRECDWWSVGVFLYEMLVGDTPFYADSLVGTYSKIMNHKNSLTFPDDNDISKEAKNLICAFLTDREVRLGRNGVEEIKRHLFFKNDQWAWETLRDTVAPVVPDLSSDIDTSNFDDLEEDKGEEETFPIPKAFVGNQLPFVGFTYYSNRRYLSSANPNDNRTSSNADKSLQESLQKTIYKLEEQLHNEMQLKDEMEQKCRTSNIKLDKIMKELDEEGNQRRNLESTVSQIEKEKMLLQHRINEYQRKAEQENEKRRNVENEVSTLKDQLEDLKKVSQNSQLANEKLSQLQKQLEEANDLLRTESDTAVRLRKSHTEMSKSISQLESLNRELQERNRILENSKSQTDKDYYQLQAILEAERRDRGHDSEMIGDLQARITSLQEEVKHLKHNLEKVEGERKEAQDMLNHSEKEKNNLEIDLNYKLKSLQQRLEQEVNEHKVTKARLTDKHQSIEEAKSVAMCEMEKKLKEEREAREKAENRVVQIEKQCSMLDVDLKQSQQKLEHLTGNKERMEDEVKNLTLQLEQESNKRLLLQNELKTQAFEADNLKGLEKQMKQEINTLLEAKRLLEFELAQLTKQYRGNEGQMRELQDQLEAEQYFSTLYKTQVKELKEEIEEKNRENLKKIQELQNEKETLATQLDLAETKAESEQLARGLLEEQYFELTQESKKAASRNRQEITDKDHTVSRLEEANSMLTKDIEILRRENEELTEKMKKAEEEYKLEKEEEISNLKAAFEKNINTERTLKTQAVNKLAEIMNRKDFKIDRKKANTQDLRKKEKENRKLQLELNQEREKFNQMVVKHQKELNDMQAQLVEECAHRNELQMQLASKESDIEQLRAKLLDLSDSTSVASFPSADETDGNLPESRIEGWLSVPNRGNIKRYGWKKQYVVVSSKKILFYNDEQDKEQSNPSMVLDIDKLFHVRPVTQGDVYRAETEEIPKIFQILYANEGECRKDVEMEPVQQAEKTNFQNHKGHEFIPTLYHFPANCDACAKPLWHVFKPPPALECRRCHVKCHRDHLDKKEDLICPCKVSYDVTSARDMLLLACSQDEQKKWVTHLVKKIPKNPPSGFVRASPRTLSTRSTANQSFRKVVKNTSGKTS

Sequence of Platelet-derived growth factor receptor alpha (Homo sapiens) (P16234 whole entry, the tested form may be a part): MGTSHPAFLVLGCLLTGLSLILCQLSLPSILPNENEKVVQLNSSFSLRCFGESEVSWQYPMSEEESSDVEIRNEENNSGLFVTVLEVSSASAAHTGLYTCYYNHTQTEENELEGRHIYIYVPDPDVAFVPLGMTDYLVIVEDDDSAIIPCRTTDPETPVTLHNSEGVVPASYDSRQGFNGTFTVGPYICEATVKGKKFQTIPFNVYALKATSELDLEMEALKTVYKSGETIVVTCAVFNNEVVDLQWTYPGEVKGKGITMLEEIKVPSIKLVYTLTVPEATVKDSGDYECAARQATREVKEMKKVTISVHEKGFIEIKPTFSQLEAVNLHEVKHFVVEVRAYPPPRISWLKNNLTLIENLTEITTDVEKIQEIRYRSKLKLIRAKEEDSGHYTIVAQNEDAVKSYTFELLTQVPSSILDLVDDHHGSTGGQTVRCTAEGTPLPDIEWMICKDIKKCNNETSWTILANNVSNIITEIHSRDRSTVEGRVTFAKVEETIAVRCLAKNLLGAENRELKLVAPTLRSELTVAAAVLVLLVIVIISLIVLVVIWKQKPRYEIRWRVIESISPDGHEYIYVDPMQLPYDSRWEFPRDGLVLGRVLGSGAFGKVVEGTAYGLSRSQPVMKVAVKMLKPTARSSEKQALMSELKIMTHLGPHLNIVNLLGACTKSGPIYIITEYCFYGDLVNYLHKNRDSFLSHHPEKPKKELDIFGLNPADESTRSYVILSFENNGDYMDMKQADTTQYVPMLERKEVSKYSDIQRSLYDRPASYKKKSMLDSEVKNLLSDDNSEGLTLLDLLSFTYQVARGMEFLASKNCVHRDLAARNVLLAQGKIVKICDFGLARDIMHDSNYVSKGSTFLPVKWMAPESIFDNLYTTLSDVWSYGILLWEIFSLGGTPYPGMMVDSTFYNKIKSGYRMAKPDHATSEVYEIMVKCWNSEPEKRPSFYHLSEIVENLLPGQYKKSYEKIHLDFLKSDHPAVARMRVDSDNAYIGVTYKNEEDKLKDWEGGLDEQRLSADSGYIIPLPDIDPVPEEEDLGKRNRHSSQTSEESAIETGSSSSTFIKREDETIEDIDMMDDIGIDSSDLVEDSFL
Sequence of Tyrosine-protein kinase JAK1 (Homo sapiens) (P23458 whole entry, the tested form may be a part): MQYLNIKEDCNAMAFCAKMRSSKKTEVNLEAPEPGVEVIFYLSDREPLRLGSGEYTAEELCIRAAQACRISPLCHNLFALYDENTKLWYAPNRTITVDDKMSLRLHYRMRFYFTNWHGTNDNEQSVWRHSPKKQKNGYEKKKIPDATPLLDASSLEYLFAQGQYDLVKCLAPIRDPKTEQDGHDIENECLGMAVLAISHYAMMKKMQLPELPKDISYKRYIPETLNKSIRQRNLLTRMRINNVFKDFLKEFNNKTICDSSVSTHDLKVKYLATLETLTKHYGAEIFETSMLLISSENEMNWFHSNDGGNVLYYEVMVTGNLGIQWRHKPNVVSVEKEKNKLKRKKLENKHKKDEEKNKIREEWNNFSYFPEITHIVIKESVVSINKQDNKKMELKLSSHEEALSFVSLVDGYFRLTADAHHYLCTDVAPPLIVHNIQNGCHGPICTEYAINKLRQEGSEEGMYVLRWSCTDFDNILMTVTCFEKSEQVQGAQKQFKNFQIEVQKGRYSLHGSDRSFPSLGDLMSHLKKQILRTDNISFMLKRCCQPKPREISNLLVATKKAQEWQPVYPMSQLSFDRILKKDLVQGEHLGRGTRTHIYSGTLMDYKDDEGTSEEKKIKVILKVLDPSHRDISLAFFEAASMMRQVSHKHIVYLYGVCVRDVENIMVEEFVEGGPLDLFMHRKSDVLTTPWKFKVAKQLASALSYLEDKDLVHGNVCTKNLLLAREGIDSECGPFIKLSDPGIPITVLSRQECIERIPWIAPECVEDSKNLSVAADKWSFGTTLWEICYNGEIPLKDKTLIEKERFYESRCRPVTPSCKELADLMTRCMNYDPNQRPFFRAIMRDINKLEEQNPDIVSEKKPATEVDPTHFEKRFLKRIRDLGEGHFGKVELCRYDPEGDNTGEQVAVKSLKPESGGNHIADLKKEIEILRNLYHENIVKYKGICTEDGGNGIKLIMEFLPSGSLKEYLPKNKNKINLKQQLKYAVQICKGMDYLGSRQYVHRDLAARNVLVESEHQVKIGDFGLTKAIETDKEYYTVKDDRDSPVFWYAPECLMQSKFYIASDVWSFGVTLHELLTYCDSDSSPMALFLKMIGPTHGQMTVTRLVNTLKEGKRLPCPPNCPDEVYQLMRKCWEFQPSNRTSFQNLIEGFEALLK
Sequence of Mitogen-activated protein kinase 14 (Homo sapiens) (Q16539 whole entry, the tested form may be a part): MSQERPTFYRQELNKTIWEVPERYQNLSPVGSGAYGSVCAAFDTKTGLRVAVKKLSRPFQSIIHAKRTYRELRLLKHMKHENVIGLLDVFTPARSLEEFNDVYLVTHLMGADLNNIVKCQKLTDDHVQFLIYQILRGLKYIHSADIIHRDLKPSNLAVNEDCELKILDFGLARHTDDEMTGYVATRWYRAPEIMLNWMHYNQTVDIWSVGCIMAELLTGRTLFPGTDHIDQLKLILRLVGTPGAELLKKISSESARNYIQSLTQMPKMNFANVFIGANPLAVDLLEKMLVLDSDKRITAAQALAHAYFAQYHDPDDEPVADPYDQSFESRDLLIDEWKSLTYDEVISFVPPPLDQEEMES
Sequence of Tyrosine-protein kinase Lck (Homo sapiens) (P06239 2-509 limits assumed): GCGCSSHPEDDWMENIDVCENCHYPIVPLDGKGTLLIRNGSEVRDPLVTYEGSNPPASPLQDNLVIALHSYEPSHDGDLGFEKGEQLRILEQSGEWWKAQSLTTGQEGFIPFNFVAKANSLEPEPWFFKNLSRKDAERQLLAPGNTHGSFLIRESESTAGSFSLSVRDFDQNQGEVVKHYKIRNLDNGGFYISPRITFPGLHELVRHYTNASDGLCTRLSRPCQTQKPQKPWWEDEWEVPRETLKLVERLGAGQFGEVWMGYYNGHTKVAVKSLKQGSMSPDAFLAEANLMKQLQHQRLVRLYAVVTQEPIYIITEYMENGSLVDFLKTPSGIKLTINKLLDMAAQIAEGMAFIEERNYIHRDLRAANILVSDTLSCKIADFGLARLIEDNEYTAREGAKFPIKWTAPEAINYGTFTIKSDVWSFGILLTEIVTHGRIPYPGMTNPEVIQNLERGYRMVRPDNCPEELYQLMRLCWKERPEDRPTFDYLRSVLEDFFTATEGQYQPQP
Sequence of Mitogen-activated protein kinase 3 (Homo sapiens) (P27361 whole entry): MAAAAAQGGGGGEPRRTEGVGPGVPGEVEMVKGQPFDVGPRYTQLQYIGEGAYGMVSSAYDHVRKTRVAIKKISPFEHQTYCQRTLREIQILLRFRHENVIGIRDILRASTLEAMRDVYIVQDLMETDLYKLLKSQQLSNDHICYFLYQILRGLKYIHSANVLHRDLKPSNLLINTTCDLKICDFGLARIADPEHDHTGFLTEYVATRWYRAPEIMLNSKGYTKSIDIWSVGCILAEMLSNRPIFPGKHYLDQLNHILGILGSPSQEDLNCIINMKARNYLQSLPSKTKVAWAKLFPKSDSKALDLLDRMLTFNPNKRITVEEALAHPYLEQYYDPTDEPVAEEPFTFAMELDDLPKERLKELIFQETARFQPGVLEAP

COc1cc(N2CCN(C(C)=O)CC2)ccc1Nc1ncc(Cl)c(Nc2ccc(NCc3ccc(S(=O)(=O)F)cc3)cc2)n1 was tested, and the IC50 [1] was 23 nM, the IC50 [2] was 210 nM and the IC50 [3] was 30 nM. The inhibition [4] was 90%, the inhibition [5] was 100% and the inhibition [6] was < 25%. For the same compound, the inhibition [7] was < 25%, the inhibition [8] was < 25% and the inhibition [9] was “Active”. The inhibition [10] was < 25%, the inhibition [11] was < 25% and the Activity [12] was “Active”. The Activity [13] was “Active” and the inhibition [14] was “Dose-Dependent Effect”.
In the case of C#CCNC(=O)c1cc(Nc2cc(C3CC3)[nH]n2)nc(N2CCN(Cc3ccc(S(=O)(=O)F)cc3)CC2)n1, the inhibition [15] is reported as “inactive”, the inhibition [16] is reported as “inactive” and the inhibition [17] is reported as “inactive”. The inhibition [18] was “inactive” and the inhibition [19] was “inactive”.
